Reference: ChEMBL document CHEMBL4364270, “Structure-activity relationship studies on Bax activator SMBA1 for the treatment of ER-positive and triple-negative breast cancer” (Eur J Med Chem, 2019)
Each block holds one compound with its values, some of them ahead of it.

Tests used:
MDA-MB-231 [1] = assay: Antiproliferative activity against triple negative human MDA-MB-231 cells assessed as reduction in cell growth incubated for 48 hrs by MTT assay; assay type: functional, cell-based; details: MDA-MB-231, 48 h
Summary of the method: (§1)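 MTT viability: MCF-7 and MDA-MB-231 seeded 1×10^4 cells/well, exposed to DMSO or 0.01-100 μM for 48 h; MTT (5 mg/mL in PBS) added 4 h, formazan dissolved in DMSO, OD 550 nm; quadruplicate wells; IC50 fitted for compounds giving >50% inhibition at 10 µM; at least three independent experiments.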

MCF7 [2] = assay: Antiproliferative activity against ER-positive human MCF7 cells assessed as reduction in cell growth incubated for 48 hrs by MTT assay; assay type: functional, cell-based; details: MCF7, 48 h; summary of the method: as §1
MCF7 [3] = assay: Antiproliferative activity against ER-positive human MCF7 cells assessed as reduction in cell viability at 10 uM incubated for 48 hrs by MTT assay relative to control; assay type: functional; details: MCF7, 48 h; summary of the method: as §1
MDA-MB-231 [4] = assay: Antiproliferative activity against triple negative human MDA-MB-231 cells assessed as reduction in cell growth at 10 uM incubated for 48 hrs by MTT assay relative to control; assay type: functional; details: MDA-MB-231, 48 h; summary of the method: as §1
MCF-10A = assay: Antiproliferative activity against human MCF10A cells assessed as reduction in cell growth incubated for 72 hrs by MTT assay; assay type: functional, cell-based
Summary of the method: (§2)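 MTT viability after 72 h exposure at indicated concentrations; cells seeded at 1×10^3 cells/well (T47D, MDA-MB-468, MCF-10A, MCF-7/ADR) in 96-well plates; quadruplicate wells, independently repeated three times; IC50 as mean ± SE of at least three experiments.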

MDA-MB-231 [5] = assay: Antitumor activity against triple-negative human MDA-MB-231 cells xenografted in mouse assessed as reduction in tumor growth at 40 mg/kg, ip administered once daily for 7 days; assay type: functional; details: MDA-MB-231, ip, 168 h, read-out: GI
Summary of the method: (§3)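 Female nude mice (6 weeks) given 2.5×10^6 MDA-MB-231 cells in PBS into third mammary fat pad, randomized into four groups; at 200 mm³ tumor volume dosed i.p. daily for 7 days in 50% DMSO/50% PEG vehicle; tumor volume (0.5×L×W²) and body weight measured daily; one-way ANOVA.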

T47D = assay: Antiproliferative activity against ER-positive human T47D cells assessed as reduction in cell growth incubated for 72 hrs by MTT assay; assay type: functional, cell-based; summary of the method: as §2
[6] = Toxicity in mouse xenografted with triple negative human MDA-MB-231 cells assessed as body weight at 40 mg/kg, ip administered once daily for 7 days; assay type: organism-based; details: in vivo, 168 h; summary of the method: as §3
MDA-MB-468 = assay: Antiproliferative activity against triple negative human MDA-MB-468 cells assessed as reduction in cell growth incubated for 72 hrs by MTT assay; assay type: functional, cell-based; details: MDA-MB-468, 72 h; summary of the method: as §2
MDA-MB-231 [7] = assay: Potency index, ratio of SMBA1 IC50 to compound IC50 for antiproliferative activity against triple negative human MDA-MB-231 cells assessed as reduction in cell growth incubated for 48 hrs by MTT assay; assay type: functional
[8] = Toxicity in mouse xenografted with triple negative human MDA-MB-231 cells assessed as body weight at 20 mg/kg, ip administered once daily for 7 days; assay type: organism-based; details: in vivo, 168 h; summary of the method: as §3
MCF7 [9] = assay: Potency index, ratio of SMBA1 IC50 to compound IC50 for antiproliferative activity against ER-positive human MCF7 cells assessed as reduction in cell growth incubated for 48 hrs by MTT assay; assay type: functional
MDA-MB-231 [10] = assay: Antitumor activity against triple-negative human MDA-MB-231 cells xenografted in mouse assessed as reduction in tumor growth at 20 mg/kg, ip administered once daily for 7 days; assay type: functional; details: MDA-MB-231, ip, 168 h, read-out: GI; summary of the method: as §3

Compound: COc1ccccc1C=C1c2ccccc2-c2ccc([N+](=O)[O-])cc21
IC50 (MDA-MB-231 [1]): > 10 µM
IC50 (MCF7 [2]): > 10 µM

Compound: O=[N+]([O-])c1ccc2c(c1)C(=Cc1cccnc1O)c1ccccc1-2
IC50 (MDA-MB-231 [1]): > 10 µM

Compound: CN1CCN(c2ncccc2C=C2c3ccccc3-c3ccc([N+](=O)[O-])cc32)CC1
IC50 (MDA-MB-231 [1]): > 10 µM
IC50 (MCF7 [2]): > 10 µM

Compound: CC(C)(C)OC(=O)NCCOc1ccccc1C=C1c2ccccc2-c2ccc([N+](=O)[O-])cc21
IC50 (MDA-MB-231 [1]): > 10 µM
IC50 (MCF7 [2]): > 10 µM

Compound: CC(=O)N1CCN(CCOc2ccccc2C=C2c3ccccc3-c3ccc([N+](=O)[O-])cc32)CC1
IC50 (MDA-MB-231 [1]): > 10 µM
IC50 (MCF7 [2]): > 10 µM

Compound: NC[C@H](CCl)Oc1ccccc1C=C1c2ccccc2-c2ccc([N+](=O)[O-])cc21
IC50 (MDA-MB-231 [1]): > 10 µM
IC50 (MCF7 [2]): > 10 µM

Compound: Nc1ncccc1C=C1c2ccccc2-c2ccc([N+](=O)[O-])cc21
IC50 (MDA-MB-231 [1]): > 10 µM
IC50 (MCF7 [2]): > 10 µM

Compound: O=[N+]([O-])c1ccc2c(c1)C(=Cc1ccccc1OCCN1CCNCC1)c1ccccc1-2
inhibition at 10 µM (MCF7 [3]): > 50%
IC50 (MDA-MB-231 [1]): 3.5 µM
IC50 (MCF7 [2]): 4.97 µM
inhibition at 10 µM (MDA-MB-231 [4]): > 50%

Compound: O=[N+]([O-])c1ccc2c(c1)C(=Cc1ccccc1O)c1ccccc1-2
IC50 (MCF-10A): 7.58 µM
inhibition at 10 µM (MCF7 [3]): > 50%
IC50 (MDA-MB-231 [1]): 5.6 µM
IC50 (MCF7 [2]): 8.3 µM
inhibition in vivo at 40 mg/kg (MDA-MB-231 [5]): 51%
IC50 (T47D): 10.4 µM
inhibition at 10 µM (MDA-MB-231 [4]): > 50%
Activity [6]: Non-Toxic
IC50 (MDA-MB-468): 16.1 µM

Compound: O=[N+]([O-])c1ccc2c(c1)C(=Cc1ccccc1OC1CCNCC1)c1ccccc1-2
inhibition at 10 µM (MCF7 [3]): > 50%
IC50 (MDA-MB-231 [1]): 3.53 µM
IC50 (MCF7 [2]): 5.45 µM
inhibition at 10 µM (MDA-MB-231 [4]): > 50%

Compound: COc1ncccc1C=C1c2ccccc2-c2ccc([N+](=O)[O-])cc21
IC50 (MDA-MB-231 [1]): > 10 µM
IC50 (MCF7 [2]): > 10 µM

Compound: CN(C)CCNc1ccccc1C=C1c2ccccc2-c2ccc([N+](=O)[O-])cc21
IC50 (MDA-MB-231 [1]): > 10 µM
IC50 (MCF7 [2]): > 10 µM

Compound: O=[N+]([O-])c1ccc2c(c1)C(=Cc1ccccc1Br)c1ccccc1-2
IC50 (MDA-MB-231 [1]): > 10 µM
IC50 (MCF7 [2]): > 10 µM

Compound: NCCOc1cccc(C=C2c3ccccc3-c3ccc([N+](=O)[O-])cc32)c1
inhibition at 10 µM (MCF7 [3]): > 50%
IC50 (MDA-MB-231 [1]): 4.87 µM
IC50 (MCF7 [2]): 3.77 µM
inhibition at 10 µM (MDA-MB-231 [4]): > 50%

Compound: NCCOc1ccc(C=C2c3ccccc3-c3ccc([N+](=O)[O-])cc32)cc1
inhibition at 10 µM (MCF7 [3]): > 50%
IC50 (MDA-MB-231 [1]): 6.4 µM
IC50 (MCF7 [2]): 8.47 µM
inhibition at 10 µM (MDA-MB-231 [4]): > 50%

Compound: O=[N+]([O-])c1ccc2c(c1)C(=Cc1ccccc1OCCN1CCOCC1)c1ccccc1-2
IC50 (MDA-MB-231 [1]): > 10 µM

Compound: O=[N+]([O-])c1ccc2c(c1)C(=Cc1ccccc1OCCN1CCN(S(=O)(=O)C3CC3)CC1)c1ccccc1-2
IC50 (MDA-MB-231 [1]): > 10 µM

Compound: O=[N+]([O-])c1ccc2c(c1)C(=Cc1ccccc1OCCN1CCCCC1)c1ccccc1-2
IC50 (MDA-MB-231 [1]): 8.64 µM
IC50 (MCF7 [2]): > 10 µM
inhibition at 10 µM (MDA-MB-231 [4]): > 50%

Compound: CC(=O)NCCOc1ccccc1C=C1c2ccccc2-c2ccc([N+](=O)[O-])cc21
IC50 (MDA-MB-231 [1]): > 10 µM
IC50 (MCF7 [2]): > 10 µM

Compound: CS(=O)(=O)N1CCN(CCOc2ccccc2C=C2c3ccccc3-c3ccc([N+](=O)[O-])cc32)CC1
IC50 (MDA-MB-231 [1]): > 10 µM

Compound: O=[N+]([O-])c1ccc2c(c1)C(=Cc1cccnc1N1CCNCC1)c1ccccc1-2
inhibition at 10 µM (MCF7 [3]): > 50%
IC50 (MDA-MB-231 [1]): 4.27 µM
IC50 (MCF7 [2]): 5 µM
inhibition at 10 µM (MDA-MB-231 [4]): > 50%

Compound: CN1CCN(CCOc2ccccc2C=C2c3ccccc3-c3ccc([N+](=O)[O-])cc32)CC1
inhibition at 10 µM (MCF7 [3]): > 50%
IC50 (MDA-MB-231 [1]): > 10 µM
IC50 (MCF7 [2]): 9.58 µM

Compound: CC(C)[C@H](N)COc1ccccc1C=C1c2ccccc2-c2ccc([N+](=O)[O-])cc21
inhibition at 10 µM (MCF7 [3]): > 50%
IC50 (MDA-MB-231 [1]): 5.04 µM
IC50 (MCF7 [2]): 4.5 µM
inhibition at 10 µM (MDA-MB-231 [4]): > 50%

Further lines, with some results ahead:

IC50 (MDA-MB-231 [1]): 5.34 µM
IC50 (MCF7 [2]): 5.13 µM
Compound: NCCCOc1ccccc1C=C1c2ccccc2-c2ccc([N+](=O)[O-])cc21
inhibition at 10 µM (MCF7 [3]): > 50%
inhibition at 10 µM (MDA-MB-231 [4]): > 50%

IC50 (MDA-MB-231 [1]): > 10 µM
Compound: O=[N+]([O-])c1ccc2c(c1)C(=Cc1ccccc1OCCO)c1ccccc1-2

IC50 (MDA-MB-231 [1]): > 10 µM
IC50 (MCF7 [2]): > 10 µM
Compound: O=[N+]([O-])c1ccc2c(c1)C(=Cc1ccccc1OCCF)c1ccccc1-2

IC50 (MDA-MB-231 [1]): > 10 µM
IC50 (MCF7 [2]): > 10 µM
Compound: CN(C)CCOc1ccccc1C=C1c2ccccc2-c2ccc([N+](=O)[O-])cc21

IC50 (MDA-MB-231 [1]): 9.35 µM
IC50 (MCF7 [2]): 6.13 µM
Compound: NCCOCCOc1ccccc1C=C1c2ccccc2-c2ccc([N+](=O)[O-])cc21
inhibition at 10 µM (MCF7 [3]): > 50%
inhibition at 10 µM (MDA-MB-231 [4]): > 50%

IC50 (MDA-MB-231 [1]): 3.66 µM
IC50 (MCF7 [2]): 5.77 µM
Compound: NCCCCOc1ccccc1C=C1c2ccccc2-c2ccc([N+](=O)[O-])cc21
inhibition at 10 µM (MCF7 [3]): > 50%
inhibition at 10 µM (MDA-MB-231 [4]): > 50%

IC50 (MDA-MB-231 [1]): > 10 µM
IC50 (MCF7 [2]): > 10 µM
Compound: Nc1ccc2c(c1)C(=Cc1ccccc1O)c1ccccc1-2

IC50 (MDA-MB-231 [1]): > 10 µM
IC50 (MCF7 [2]): > 10 µM
Compound: Nc1ccccc1C=C1c2ccccc2-c2ccc([N+](=O)[O-])cc21

IC50 (MDA-MB-231 [1]): 3.22 µM
IC50 (MCF7 [2]): 3.81 µM
IC50 (T47D): 9.47 µM
IC50 (MDA-MB-468): 8.73 µM
Compound: NCCOc1ccccc1C=C1c2ccccc2-c2ccc([N+](=O)[O-])cc21
IC50 (MCF-10A): 4.37 µM
Ratio IC50 (MDA-MB-231 [7]): 1.7 - 2.2
Activity [8]: Non-Toxic
Ratio IC50 (MCF7 [9]): 1.7 - 2.2
inhibition in vivo at 20 mg/kg (MDA-MB-231 [10]): 57%
inhibition at 10 µM (MCF7 [3]): > 50%
inhibition at 10 µM (MDA-MB-231 [4]): > 50%

IC50 (MDA-MB-231 [1]): 5.48 µM
IC50 (MCF7 [2]): 4.26 µM
Compound: CNCCOc1ccccc1C=C1c2ccccc2-c2ccc([N+](=O)[O-])cc21
inhibition at 10 µM (MCF7 [3]): > 50%
inhibition at 10 µM (MDA-MB-231 [4]): > 50%

IC50 (MDA-MB-231 [1]): 5.08 µM
IC50 (MCF7 [2]): 4.66 µM
Compound: CC[C@H](N)COc1ccccc1C=C1c2ccccc2-c2ccc([N+](=O)[O-])cc21
inhibition at 10 µM (MCF7 [3]): > 50%
inhibition at 10 µM (MDA-MB-231 [4]): > 50%

IC50 (MDA-MB-231 [1]): 6.03 µM
IC50 (MCF7 [2]): 6.31 µM
Compound: NCCOc1ccccc1C=C1c2ccccc2-c2ccc(N)cc21
inhibition at 10 µM (MCF7 [3]): > 50%
inhibition at 10 µM (MDA-MB-231 [4]): > 50%
